Measurements pooled from the literature.
Protocols differ between the studies behind these lines. ≈ marks a conversion by molar mass, not a printed value.

CC(=O)Nc1ccc(-c2nc(-c3ccc(Oc4ccccc4)cc3)no2)cc1 has an MIC of > 32 µg/mL (Enterococcus faecium; microbial growth, broth dilution; 24 h).
With C=CCCCCCCCCCCCC(O)CC(O)CO (centres unmarked) the IC50 was > 200 µg/mL (Mycobacterium intracellulare; microbial growth, resazurin; ATCC23068).
The EC50 of C[C@@H](Oc1cc(-n2cnc3ccc(OCC4CCN(C)CC4)cc32)sc1C(N)=O)c1ccccc1C(F)(F)F is reported as 15.8 nM (Trypanosoma brucei; parasite growth).
For C#CCCCCCCCCC=CCC(O)CC(O)CO (centres unmarked), the IC50 was > 200 µg/mL (Mycobacterium intracellulare; microbial growth, resazurin; ATCC23068).
O=C(O)c1cn(C2CC2)c2cc(N3CCNCC3)c(F)cc2c1=O gave an IC50 of 690 nM (Mycobacterium intracellulare; microbial growth; ATCC23068).
With Cc1ccc2c(-c3ccnc(Nc4ccccc4)n3)c(-c3ccc(F)cc3)nn2n1 the IC50 was 5500 nM (Plasmodium berghei; parasite growth, luciferase; human; liver stage).
CC(=O)OCC#Cc1ccc(/C=C/c2nc3ccccc3c(=O)n2-c2cccc(C(=O)O)c2)cc1 has an MIC of > 128 µg/mL (Enterococcus faecium; microbial growth, broth dilution; NCTC7171).
With N#CCNC(=O)c1ccc(-c2ccnc(Nc3ccc(N4CCOCC4)cc3)n2)cc1 the IC50 was 550 nM (Plasmodium berghei; parasite growth, luciferase; human; liver stage).
With CC1=C(C(=O)Nc2ccc3[nH]ncc3c2)C(c2ccc3ccccc3c2)CC(=O)N1 (centres unmarked) the EC50 was 3980 nM (Trypanosoma brucei; parasite growth).
CS(=O)(=O)NCc1cccc(-n2c(/C=C/c3ccc(C#N)cc3)nc3ccccc3c2=O)c1 gave an MIC of > 128 µg/mL (Enterococcus faecium; microbial growth, broth dilution; NCTC7171).
CC1=C(C(=O)Nc2cc3cn[nH]c3cc2F)C(c2ccc(C(F)(F)F)cc2)CC(=O)N1 (centres unmarked) has an IC50 of 4700 nM (Plasmodium berghei; parasite growth, luciferase; human; liver stage).
CS(=O)(=O)Nc1cccc(-n2c(/C=C/c3ccc(F)cc3)nc3ccccc3c2=O)c1 has an MIC of > 128 µg/mL (Enterococcus faecium; microbial growth, broth dilution; NCTC7171).
Oc1ccc(-c2nc(-c3ccc(Oc4ccccc4)cc3)no2)cc1 gave an MIC of 2 µg/mL (≈ 6.05 µM) (Enterococcus faecium; microbial growth, broth dilution; 24 h).
N#Cc1ccc(/C=C/c2nc3ccccc3c(=O)n2-c2cccc(C(=O)NCc3cccnc3)c2)cc1 has an MIC of > 128 µg/mL (Enterococcus faecium; microbial growth, broth dilution; NCTC7171).
O=C(O)c1cn(C2CC2)c2cc(N3CCNCC3)c(F)cc2c1=O gave an IC50 of 0.48 µg/mL (Mycobacterium intracellulare; microbial growth, resazurin; ATCC23068).
With O=c1c2cnccc2nc(/C=C/c2ccc(F)cc2)n1-c1cccc(O)c1 the MIC was > 128 µg/mL (Enterococcus faecium; microbial growth, broth dilution; NCTC7171).
The EC50 of CS(=O)(=O)CCNCc1nc(-c2ccc3ncnc(Nc4ccc(OCc5cccc(C(F)(F)F)c5)cc4)c3c2)cs1 is reported as 3160 nM (Trypanosoma brucei; parasite growth).
The IC50 of C[C@@H]1[C@H](O)[C@@H](C)/C=C/C=C/C=C/C=C/C=C/C=C/C=C/[C@H](O[C@@H]2O[C@H](C)[C@@H](O)[C@H](N)[C@@H]2O)C[C@@H]2O[C@](O)(C[C@@H](O)C[C@@H](O)[C@H](O)CC[C@@H](O)C[C@@H](O)CC(=O)O[C@H]1C)C[C@H](O)[C@H]2C(=O)O is reported as 300 nM (Candida albicans; microbial growth; ATCC90028).
For COc1cc(C=NNc2ncnc3c2cnn3-c2ccccc2)ccc1O, the EC50 was 1580 nM (Trypanosoma brucei; parasite growth).
The MIC of Cl.NCCc1ccc(Oc2ccc(-c3noc(-c4ccc(O)cc4)n3)cc2)cc1 is reported as 4 µg/mL (Enterococcus faecium; microbial growth, broth dilution; 24 h).
CC(=O)Oc1ccc(-n2c(/C=C/c3ccc([N+](=O)[O-])cc3)nc3ccccc3c2=O)cc1 gave an MIC of 32 µg/mL (≈ 74.9 µM) (Enterococcus faecium; microbial growth, broth dilution; NCTC7171).
With C[C@@H]1[C@H](O)[C@@H](C)/C=C/C=C/C=C/C=C/C=C/C=C/C=C/[C@H](O[C@@H]2O[C@H](C)[C@@H](O)[C@H](N)[C@@H]2O)C[C@@H]2O[C@](O)(C[C@@H](O)C[C@@H](O)[C@H](O)CC[C@@H](O)C[C@@H](O)CC(=O)O[C@H]1C)C[C@H](O)[C@H]2C(=O)O the IC50 was 0.26 µg/mL (Candida albicans; microbial growth, broth dilution; ATCC90028).
O=C(Nc1ccc(Oc2ccc3nc(NC(=O)c4ccco4)[nH]c3c2)cc1)Nc1cc(C(F)(F)F)ccc1F has an EC50 of 2510 nM (Trypanosoma brucei; parasite growth).
N#Cc1ccc(/C=C/c2nc3ccccc3c(=O)n2-c2cccc(CC(=O)O)c2)cc1 gave an MIC of > 128 µg/mL (Enterococcus faecium; microbial growth, broth dilution; NCTC7171).
With CCCCCCCCCCCCCC(O)CC(O)CO (centres unmarked) the IC50 was > 200 µg/mL (Mycobacterium intracellulare; microbial growth, resazurin; ATCC23068).
With COC(=O)c1ccc2c(c1)C(=Cc1cc(Br)c(O)c(Br)c1)C(=O)N2 the IC50 was 6700 nM (Plasmodium berghei; parasite growth, luciferase; human; liver stage).
The MIC of Cl.NCCCc1ccc(Oc2ccc(-c3noc(-c4ccc(O)cc4)n3)cc2)cc1 is reported as 2 µg/mL (Enterococcus faecium; microbial growth, broth dilution; 24 h).
O=S(=O)(CCOCc1ccc(-c2ccc3ncnc(Nc4ccc(OCc5cccc(F)c5)c(Cl)c4)c3c2)o1)c1ccccc1 gave an EC50 of 1580 nM (Trypanosoma brucei; parasite growth).
For Cl.NCc1ccc(Oc2ccc(-c3noc(-c4ccc(O)cc4)n3)cc2)cc1, the MIC was 4 µg/mL (Enterococcus faecium; microbial growth, broth dilution; 24 h).
The EC50 of COc1cc(/C=N/Nc2ncnc3c2cnn3C(C)C)ccc1O is reported as 1000 nM (Trypanosoma brucei; parasite growth).
O=C(Nc1ccccc1-c1ccc(F)c(F)c1)c1nccnc1C(F)(F)F gave an EC50 of 0.11 µg/mL (Monilinia fructicola; microbial growth).
Cl.NCc1ccccc1Oc1ccc(-c2noc(-c3ccc(O)cc3)n2)cc1 has an MIC of 8 µg/mL (Enterococcus faecium; microbial growth, broth dilution; 24 h).
For CC1=C(C(=O)Nc2ccc3[nH]ncc3c2)C(c2ccc(Cl)c(Cl)c2)CC(=O)N1 (centres unmarked), the EC50 was 25100 nM (Trypanosoma brucei; parasite growth).
CC(=O)Nc1cccc(-n2c(/C=C/c3ccc(F)cc3)nc3ccccc3c2=O)c1 has an MIC of > 128 µg/mL (Enterococcus faecium; microbial growth, broth dilution; NCTC7171).
O=C(O)Cc1cccc(Oc2ccc(-c3noc(-c4ccc(O)cc4)n3)cc2)c1 gave an MIC of > 32 µg/mL (Enterococcus faecium; microbial growth, broth dilution; 24 h).
